# Experimental data as given in ChEMBL document CHEMBL2086391, “Structure based molecular design, synthesis and biological evaluation of α-pyrone analogs as anti-HSV agent” (Bioorg Med Chem Lett, 2012).
# The source made the active and inactive calls. The rule behind the calls is not given here.
# Legend:
# Human alphaherpesvirus 1 [1] = experiment: Antiviral activity against HSV-1F ATCC 733 infected in african green monkey Vero cells assessed as inhibition of virus yield at 20 ug/ml after 3 days by MTT assay; assay type: functional; conditions: Human alphaherpesvirus 1, ATCC 733, Vero, 72 h
# Human alphaherpesvirus 1 [2] = experiment: Antiviral activity against HSV-1F ATCC 733 infected in african green monkey Vero cells assessed as inhibition of virus induced cytopathic effect after 3 days by MTT assay; assay type: functional, organism-based; conditions: Human alphaherpesvirus 1, ATCC 733, Vero, 72 h
# How it was run: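 Vero cells seeded at 1.0 × 10^5 cells/ml, held 6 h at 37 °C, 5% CO2, then infected with virus at 0.5 MOI for 1 h. Serial compound concentrations added in triplicate, with 0.1% DMSO and acyclovir controls. MTT read after 3 days at 37 °C. % inhibition taken from test, virus-control and cell-control absorbances. EC50 is 50% inhibition of virus-induced CPE; experiment repeated three times.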
# [3] = Cytotoxicity against african green monkey Vero cells after 2 days by MTT assay; assay type: cell-based; conditions: chlorocebus sabaeus
# How it was run: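 Vero cells plated at 1.0 × 10^5 cells/ml and exposed in triplicate to a range of compound concentrations, with 0.1% DMSO as negative control. After 2 days at 37 °C, 5% CO2, MTT added for 4 h. Formazan dissolved in 0.04 N HCl/isopropanol and read at 570 nm (reference 690 nm). % viability taken against media control; CC50 in µg/ml.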
# [4] = Selectivity index, ratio of CC50 for african green monkey Vero cells to EC50 for HSV-1F ATCC 733; assay type: toxicity, cell-based; conditions: read-out: Ratio CC50/EC50
# How it was run: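 SI computed as CC50/EC50. CC50 from the 2-day MTT viability assay on Vero cells; EC50 from the 3-day MTT assay of HSV-1 cytopathic effect (MOI 0.5). Both in µg/ml.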
# [5] = system: Human immunodeficiency virus; experiment: Antiviral activity against HIV infected in human MT4 cells by MTT assay; assay type: functional, organism-based
# Human alphaherpesvirus 1 [6] = experiment: Antiviral activity against HSV-1F ATCC 733 infected in african green monkey Vero cells after 2 to 3 days by plaque reduction assay; assay type: functional, organism-based; conditions: Human alphaherpesvirus 1, ATCC 733, Vero
# How it was run: (§1)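 Vero cells infected at MOI 0.5 (HSV-1 or HSV-2), with serial compound dilutions in EMEM, held 1–2 h at room temperature. Cells then washed and overlaid with methylcellulose. Plaques stained with crystal violet after 2–3 days. Acyclovir and 0.1% DMSO served as controls. EC50 (50% plaque reduction) interpolated from dose-response curves.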
# [7] = system: Human herpesvirus 2 strain G; experiment: Antiviral activity against HSV-2G ATCC 734 infected in african green monkey Vero cells after 2 to 3 days by plaque reduction assay; assay type: functional, organism-based; conditions: Human alphaherpesvirus 2, ATCC 734, Vero; how it was run: as §1
# [8] = Selectivity index, ratio of CC50 for african green monkey Vero cells to EC50 for HSV-1F ATCC 733 by plaque reduction assay; assay type: toxicity, cell-based; conditions: read-out: Ratio CC50/EC50
# How it was run: (§2)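 SI derived from the Vero CC50 (MTT) divided by the plaque-reduction EC50 against the named HSV strain (MOI 0.5, methylcellulose overlay, crystal violet count after 2–3 days).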
# [9] = Selectivity index, ratio of CC50 for african green monkey Vero cells to EC50 for HSV-2G ATCC 734 by plaque reduction assay; assay type: toxicity, cell-based; conditions: read-out: Ratio CC50/EC50; how it was run: as §2
SMILES,inhibition at 20 µg/mL (Human alphaherpesvirus 1 [1]),EC50 (Human alphaherpesvirus 1 [2]),CC50 at 48 h [3],selectivity ratio [4],Activity [5],EC50 (Human alphaherpesvirus 1 [6]),EC50 [7],selectivity ratio [8],selectivity ratio [9]
O=C(NCCO)c1c(N2CCCC2)cc(-c2ccccc2)oc1=O,70%,9.7 µg/mL,30 µg/mL,3.1,inactive,–,–,–,–
O=C(Nc1ccccc1)c1c(N2CCCC2)cc(-c2ccccc2)oc1=O,79%,12.5 µg/mL,37.5 µg/mL,3,inactive,–,–,–,–
O=C(NCCO)c1c(N2CCCC2)cc(-c2ccc(F)cc2)oc1=O,–,–,–,–,inactive,–,–,–,–
O=C(Nc1ccc(Br)cc1)c1c(N2CCCC2)cc(-c2ccccc2)oc1=O,–,–,–,–,inactive,–,–,–,–
O=C(NCCO)c1c(N2CCCCC2)cc(-c2ccccc2)oc1=O,89%,7.4 µg/mL,52.5 µg/mL,7.1,inactive,4.1 µg/mL,14.5 µg/mL,12.8,3.6
O=C(Nc1ccc(F)cc1)c1c(N2CCCC2)cc(-c2ccccc2)oc1=O,–,–,–,–,inactive,–,–,–,–
Nc1nc2c(ncn2COCCO)c(=O)[nH]1 [ACYCLOVIR],94%,–,130 µg/mL,–,–,–,1.8 µg/mL,–,–
O=C(Nc1ccc(Cl)cc1)c1c(N2CCCC2)cc(-c2ccccc2)oc1=O,–,–,–,–,inactive,–,–,–,–
Cc1ccc(NC(=O)c2c(N3CCCC3)cc(-c3ccccc3)oc2=O)cc1,62%,20.9 µg/mL,56.5 µg/mL,2.7,inactive,–,–,–,–
O=C(NCCO)c1c(N2CCCCC2)cc(-c2ccc(F)cc2)oc1=O,–,–,–,–,inactive,–,–,–,–
